Data set [1] in a line: Toxicity in po dosed Sprague-Dawley rat assessed as maximum tolerated dose. As to conditions: in vivo. It is filed as organism-based. The gist of the method: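 Sprague-Dawley rats given escalating single doses; animals observed for adverse signs; lethargic or dead animals necropsied; maximum tolerated dose taken as the highest dose without adverse effects.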
Data set [2] is described as follows: Therapeutic index, ratio of MTD to drug level causing maximal reduction of glucose AUC in po dosed Sprague-Dawley rat. As to conditions: in vivo.
For data set [3], the system named is Rattus norvegicus. Kind of data set: Toxicity in po dosed Sprague-Dawley rat assessed as maximum tolerated dose relative to Val-boroPro. As to conditions: in vivo. It is filed as organism-based.
Data set [4] relates to Mus musculus. As to the kind of experiment: Reduction of glucose level in po dosed C57BL/6 mouse by oral glucose tolerance test. It is filed as functional, organism-based. The gist of the method:
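Male C57BL/6 mice, 7-8 per group, fasted 20 h, given vehicle or inhibitor by oral gavage at various doses. Oral glucose challenge (5 g/kg) 60 min later. Blood glucose read at 5 time points over 120 min.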

Data set [5] has as its system Rattus norvegicus. As to the kind of experiment: Inhibition of DPP4 in po dosed Sprague-Dawley rat plasma after 24 hrs. In kind it is functional, organism-based. In outline:
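Sprague-Dawley rats, 4-6 per inhibitor, single oral gavage dose across a dose range. Plasma DPP-IV activity sampled 6 times over 24 h post-dose. Percent change derived by comparing each treated sample's plasma activity with its own predose activity.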

The target in data set [6] is Dipeptidyl peptidase 4 (Homo sapiens, UniProt P27487). As to the kind of experiment: Inhibition of human placental DPP4.
Data set [7] has as its system Rattus norvegicus. Kind of data set: Inhibition of DPP4 in Sprague-Dawley rat plasma at 6 mg/kg, po after 4 hrs. As to conditions: read-out: INH.

Usually MTD stands for the largest dose that counted as tolerated. The Ki is the equilibrium dissociation constant of an inhibitor or competing ligand from its target. Low readings indicate higher affinity, high ones lower affinity.

Chain of Dipeptidyl peptidase 4 (P27487 whole entry): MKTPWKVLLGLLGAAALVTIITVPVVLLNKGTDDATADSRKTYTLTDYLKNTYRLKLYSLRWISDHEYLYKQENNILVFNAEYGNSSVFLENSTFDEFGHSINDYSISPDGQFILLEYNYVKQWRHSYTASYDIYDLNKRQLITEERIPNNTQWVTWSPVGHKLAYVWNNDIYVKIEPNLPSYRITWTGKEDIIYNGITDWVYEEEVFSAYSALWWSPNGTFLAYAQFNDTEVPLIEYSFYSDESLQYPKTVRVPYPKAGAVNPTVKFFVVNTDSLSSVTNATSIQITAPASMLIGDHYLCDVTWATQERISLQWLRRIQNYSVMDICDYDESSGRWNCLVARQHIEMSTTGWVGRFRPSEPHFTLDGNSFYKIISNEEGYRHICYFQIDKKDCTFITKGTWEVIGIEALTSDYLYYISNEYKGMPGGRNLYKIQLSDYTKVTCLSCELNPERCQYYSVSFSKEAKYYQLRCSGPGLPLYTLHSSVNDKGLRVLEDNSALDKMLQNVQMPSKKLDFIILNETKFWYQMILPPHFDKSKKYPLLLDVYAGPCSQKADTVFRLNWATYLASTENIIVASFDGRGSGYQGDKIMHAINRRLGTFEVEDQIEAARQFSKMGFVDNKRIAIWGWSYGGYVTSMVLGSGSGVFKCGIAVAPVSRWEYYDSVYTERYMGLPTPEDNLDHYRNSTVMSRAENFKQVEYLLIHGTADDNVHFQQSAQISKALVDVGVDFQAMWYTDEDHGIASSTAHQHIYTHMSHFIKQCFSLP

In the case of `CC[C@H](C)[C@H](N)C(=O)N1CCSC1`, the MTD in data set [1] is greater than 700 mg/kg. For the same compound, the selectivity ratio in data set [2] is greater than 35. Moreover, in data set [3], the Activity was greater than 28000.

Take `C[C@H](N)C(=O)N1CCC[C@H]1B(O)O`: the Activity entry is “Dose-dependent effect” in data set [4], 200 in data set [3] and “Dose-dependent effect” in data set [5].

On to `NCC(=O)N1CCC[C@H]1B(O)O`, for which, in data set [6], the Ki stood at 0.4 nM.

As to `CC(=O)N[C@H](C(=O)N1CCC[C@H]1B(O)O)C(C)C`, affinity in data set [6] was put at a Ki of 3300 nM.

Regarding `CC[C@@H](C)[C@H](N)C(=O)N1CCSC1`, the MTD in data set [1] was less than 300 mg/kg. For the same compound, in data set [2], the selectivity ratio is less than 15. In data set [3], the Activity was less than 12000.

As for `C[C@H](NC(=O)[C@@H](N)CCC(=O)O)B(O)O`, the MTD in data set [1] was greater than 500 mg/kg. Moreover, the Activity result in data set [4] was “Dose-dependent effect”; in data set [3] it was 20000; in data set [5], “Dose-dependent effect”. In data set [7], the inhibition in vivo at 6 mg/kg was found to be 80%.

As for `CC(C)[C@H](N)C(=O)N1CCC[C@H]1B(O)O` [TALABOSTAT], the Activity entry in data set [4] was “Dose-dependent effect”; in data set [3] it was 1; in data set [5] it was “Dose-dependent effect”.

In data set [6], `N[C@@H](CCC(=O)O)C(=O)N1CCC[C@H]1B(O)O` returned a Ki of 1.8 nM.

The values are drawn from ChEMBL document CHEMBL1140098, “Dipeptide boronic acid inhibitors of dipeptidyl peptidase IV: determinants of potency and in vivo efficacy and safety” (J Med Chem, 2008).
